Activity calls are given as the source filed them. The calls are words filed in the database; no cut-off is given here.
Key:
MCF7 = test: Growth inhibition of human MCF7 cells; assay type: functional
[1] = Growth inhibition of human LOXIMVI cells; assay type: functional; conditions: LOX IMVI
A498 = test: Growth inhibition of human A498 cells; assay type: functional
[2] = Growth inhibition of human HCT15 cells; assay type: functional
TK-10 = test: Growth inhibition of human TK10 cells; assay type: functional
[3] = molecular target: T1, Proteasome Macropain subunit MB1 (Homo sapiens) (UniProt P28074); test: Inhibition of chymotrypsin-like activity of 20S proteasome in human erythrocytes using Suc-Leu-Leu-Val-Tyr-AMC as substrate at 20 uM by fluorescence assay relative to control
T1 sequence (whole entry): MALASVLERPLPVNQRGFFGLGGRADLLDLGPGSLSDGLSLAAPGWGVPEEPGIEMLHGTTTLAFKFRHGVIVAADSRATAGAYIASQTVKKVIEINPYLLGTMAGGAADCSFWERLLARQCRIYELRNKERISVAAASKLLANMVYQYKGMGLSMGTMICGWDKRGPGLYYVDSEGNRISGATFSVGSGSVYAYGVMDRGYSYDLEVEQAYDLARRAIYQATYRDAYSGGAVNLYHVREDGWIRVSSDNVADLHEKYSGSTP
In short: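 Single inhibitor concentration, equivalent DMSO as negative control. AMC fluorescence read at ex 380/em 460 nm; percent inhibition of ChT-L activity.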

T47D = test: Growth inhibition of human T47D cells; assay type: functional
NCI-H460 = test: Growth inhibition of human NCI-H460 cells; assay type: functional
Chymotrypsinogen A = Chymotrypsinogen A (Bos taurus, UniProt P00766); test: Inhibition of bovine pancreatic alpha-chymotrypsin using Suc-Leu-Leu-Val-Tyr-AMC as substrate by fluorescence assay
In short: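 Enzyme incubated at 20 °C in 50 mM Tris pH 8.0, 100 mM NaCl, 5 mM EDTA, 7.5% DMSO with varied inhibitor concentrations. Substrate hydrolysis followed for 10 min. Ki from progress curves; mean of three determinations.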

[4] = Growth inhibition of human Hs 578T cells; assay type: functional
RPMI-8226 = test: Growth inhibition of human RPMI8226 cells; assay type: functional
SK-MEL-5 = test: Growth inhibition of human SK-MEL-5 cells; assay type: functional
NCI-H522 = test: Growth inhibition of human NCI-H522 cells; assay type: functional
HT-29 = test: Growth inhibition of human HT-29 cells; assay type: functional
SK-MEL-2 = test: Growth inhibition of human SK-MEL-2 cells; assay type: functional
[5] = Growth inhibition of human BT549 cells; assay type: functional
[6] = Cytotoxicity against human melanoma cells assessed as cell growth at 10 uM relative to control; assay type: functional; conditions: read-out: Activity
In short: (§1)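 Single-concentration screen against a panel of human cancer cell lines. Each value is the mean percent growth across the cell lines of that tumour subpanel.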

NCI-H23 = test: Growth inhibition of human NCI-H23 cells; assay type: functional
CAKI-1 = test: Growth inhibition of human CAKI-1 cells; assay type: functional
[7] = Cytotoxicity against human NSCLC cells assessed as cell growth at 10 uM relative to control; assay type: functional; conditions: read-out: Activity; in short: as §1
KM12 = test: Growth inhibition of human KM12 cells; assay type: functional
[8] = Growth inhibition of human UO31 cells; assay type: functional; conditions: UO-31
SK-OV-3 = test: Growth inhibition of human SKOV3 cells; assay type: functional
SNB-75 = test: Growth inhibition of human SNB75 cells; assay type: functional
[9] = molecular target: Proteasome Macropain subunit (Homo sapiens) (UniProt P49721); test: Inhibition of trypsin-like activity of 20S proteasome in human erythrocytes using Boc-Leu-Arg-Arg-AMC as substrate by fluorescence assay; assay type: cell-based
In short: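 Human 20S proteasome 0.0025 mg/mL at 30 °C in 50 mM Tris pH 7.4, 50 mM NaCl, 0.5 mM EDTA, 0.03% SDS, 7.5% DMSO. Varied inhibitor concentrations; AMC release monitored continuously for 10 min, ex 380/em 460 nm. Ki derived from progress-curve IC50 fit.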

[10] = Growth inhibition of human OVCAR3 cells; assay type: functional; conditions: OVCAR-3
Malme-3M = test: Growth inhibition of human MALME-3M cells; assay type: functional
U-251 = test: Growth inhibition of human U251 cells; assay type: functional
SNB-19 = test: Growth inhibition of human SNB19 cells; assay type: functional
HL-60(TB) = test: Growth inhibition of human HL-60(TB) cells; assay type: functional
[11] = molecular target: T2, Proteasome Macropain subunit MB1 (Homo sapiens, UniProt P28074); test: Inhibition of chymotrypsin-like activity of 20S proteasome in human erythrocytes using Suc-Leu-Leu-Val-Tyr-AMC as substrate by fluorescence assay; conditions: read-out: Ki
T2 sequence (P28074 whole entry): T1 sequence (whole entry)

M14 = test: Growth inhibition of human M14 cells; assay type: functional
[12] = Cytotoxicity against human breast cancer cells assessed as cell growth at 10 uM relative to control; assay type: functional; conditions: Cancer cell lines, read-out: Activity; in short: as §1
HOP-62 = test: Growth inhibition of human HOP62 cells; assay type: functional
[13] = read-out: LC50 (the source's name)

Chain of Proteasome Macropain subunit (Homo sapiens) (P49721 whole entry): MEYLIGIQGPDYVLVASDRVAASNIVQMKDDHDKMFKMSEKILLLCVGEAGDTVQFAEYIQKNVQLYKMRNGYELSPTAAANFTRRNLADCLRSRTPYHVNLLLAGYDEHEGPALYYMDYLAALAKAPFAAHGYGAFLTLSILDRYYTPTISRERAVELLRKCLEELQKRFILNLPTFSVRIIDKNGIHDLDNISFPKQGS

For `CC(C)C[C@H](NC(=O)CCn1ccc2ncccc2c1=O)B(O)O`, the GI50 (MCF7) was 3.61 µM, the TGI (MCF7) was over 100 µM and the CC50 (MCF7; [13]) was over 100 µM. For the same molecule, the GI50 [1] was 6.37 µM, the TGI [1] was 28.4 µM and the CC50 [1, 13] was over 100 µM. It also gave a GI50 (A498) of 3.07 µM, an LC50 (A498) of over 100 µM and a TGI (A498) of 24.3 µM. It also gave a GI50 ([2]; HCT-15) of 21.3 µM, a TGI ([2]; HCT-15) of over 100 µM and a CC50 ([2]; HCT-15, read-out: LC50 (the source's name)) of over 100 µM. The GI50 (TK-10) was 5.16 µM, the LC50 (TK-10) was over 100 µM and the TGI (TK-10) was 47.7 µM. The inhibition [3] was over 40%, the GI50 (T47D) was 4.67 µM and the TGI (T47D) was over 100 µM. For the same molecule, the CC50 (T47D; [13]) was over 100 µM, the GI50 (NCI-H460) was 36.2 µM and the LC50 (NCI-H460) was over 100 µM. For the same molecule, the TGI (NCI-H460) was over 100 µM, the Ki (Chymotrypsinogen A) was “Not Active” and the GI50 [4] was 15.6 µM. It also gave a TGI [4] of over 100 µM, a CC50 [4, 13] of over 100 µM and a GI50 (RPMI-8226) of 3.22 µM. The TGI (RPMI-8226) was over 100 µM, the CC50 (RPMI-8226; [13]) was over 100 µM and the GI50 (SK-MEL-5) was 4.03 µM. For the same molecule, the LC50 (concentration killing 50% of cells) (SK-MEL-5) was over 100 µM, the TGI (SK-MEL-5) was 22.1 µM and the GI50 (NCI-H522) was 4.66 µM. The LC50 (NCI-H522) was over 100 µM, the TGI (NCI-H522) was 21.7 µM and the GI50 (HT-29) was 6.77 µM. It also gave an LC50 (HT-29) of over 100 µM, a TGI (HT-29) of over 100 µM and a GI50 (SK-MEL-2) of 18.3 µM. For the same molecule, the LC50 (SK-MEL-2) was over 100 µM, the TGI (SK-MEL-2) was over 100 µM and the GI50 ([5]; BT-549) was 3.49 µM. For the same molecule, the TGI ([5]; BT-549) was 12.5 µM, the CC50 ([5]; BT-549, read-out: LC50 (the source's name)) was over 100 µM and the growth at 10 µM [6] was 60.4%. For the same molecule, the GI50 (NCI-H23) was 25.4 µM, the TGI (NCI-H23) was over 100 µM and the CC50 (NCI-H23; [13]) was over 100 µM. The GI50 (CAKI-1) was 19.4 µM, the TGI (CAKI-1) was over 100 µM and the CC50 (CAKI-1; [13]) was over 100 µM. It also gave a growth at 10 µM [7] of 80.3%, a GI50 (KM12) of 17 µM and an LC50 (KM12) of over 100 µM. The TGI (KM12) was 49.6 µM, the GI50 [8] was 19.4 µM and the LC50 [8] was over 100 µM. It also gave a TGI [8] of over 100 µM, a GI50 (SK-OV-3) of over 100 µM and an LC50 (SK-OV-3) of over 100 µM. For the same molecule, the TGI (SK-OV-3) was over 100 µM, the GI50 (SNB-75) was 13.3 µM and the LC50 (SNB-75) was over 100 µM. The TGI (SNB-75) was 44.9 µM, the inhibition [9] was “inactive” and the GI50 [10] was 4.65 µM. It also gave an LC50 (concentration killing 50% of cells) [10] of over 100 µM, a TGI [10] of 31.9 µM and a GI50 (Malme-3M) of 5.12 µM. The TGI (Malme-3M) was 62.2 µM, the CC50 (Malme-3M; [13]) was over 100 µM and the GI50 (U-251) was 33 µM. It also gave a TGI (U-251) of over 100 µM, a CC50 (U-251; [13]) of over 100 µM and a GI50 (SNB-19) of 41.2 µM. The TGI (SNB-19) was over 100 µM, the CC50 (SNB-19; [13]) was over 100 µM and the GI50 (HL-60(TB)) was 6.88 µM. It also gave a TGI (HL-60(TB)) of over 100 µM, a Ki [11] of 0.057 µM and a GI50 (M14) of 4.11 µM. The LC50 (concentration killing 50% of cells) (M14) was 97.9 µM, the TGI (M14) was 22.3 µM and the growth at 10 µM [12] was 68%. It also gave a GI50 (HOP-62) of 29.8 µM, a TGI (HOP-62) of over 100 µM and a CC50 (HOP-62; [13]) of over 100 µM.

Source: ChEMBL document CHEMBL3286129, “Optimization of peptidomimetic boronates bearing a P3 bicyclic scaffold as proteasome inhibitors” (Eur J Med Chem, 2014)
